# Assay outcomes: PubChem, several laboratories
# The list is not random: actives were taken first. Their share in the collection is about 5.6%.
# CHOP inh: inhibitors of CHOP induction in ER stress response; inhibition, % at 10 µM; hit rate 3.8% among 220,000; AID 2732; CHO-K1 CHOP-promoter luciferase, tunicamycin-induced, 15-18 h;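 active means compounds that reduced the stress-induced luciferase reporter signal by more than about 70% of percent inhibition, limit read from the data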;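 further: 0% = tunicamycin plus vehicle and 100% = wells without tunicamycin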
# UPR XBP1 act: activators of adaptive arm of unfolded protein response (XBP1) | CHO-XBP1 luciferase reporter, IRE1-XBP1 UPR activation, luminescence; percent of tunicamycin response, DMSO as zero | AID 463104 | hit rate 0.33% among 330,000 | activation, % at 20 µM;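 active means versus positive control, 20 µM dose yields 30% or more activation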;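 further: 100% = tunicamycin at 10 µg/mL and 0% = DMSO only wells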
#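 Material: CHO cell line with stable XBP1 luciferase reporter; schedule: 16-18 h cell attachment at 37 °C, then 6 h compound exposure; signal: glow luminescence from Steady-Glo reagent; medium: serum-containing F12 medium, 10% FBS; benchmarks: tunicamycin 10 µg/mL and vehicle-only wells; read-out: percent activation relative to tunicamycin reference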
# MPTP inh: permeability transition pore inhibition | hit rate 1.4% among 360,000 | inhibition, % at 10 µM | isolated mouse mitochondria, Ca2+ swelling absorbance, 30 min;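 active means inhibition of 50% or more, scaled per plate between neutral and stimulator controls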;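 further: 0% = DMSO wells given calcium and 100% = 1 mM EGTA wells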
# NR3A LBD binder: modulators (binders) of human NR3A ligand-binding domain | NR3A LBD differential scanning fluorimetry, Tm shift; 0% = protein alone, 100% = glycine-bound protein | hit rate 2.5% among 340,000 | Tm shift relative to glycine control, % at 25 µM;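 active means melting temperature shift of at least 10% of the positive control shift, at one fixed dose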
# UPR CHOP act: apoptotic UPR (CHOP) activation; activation, % at 10 µM; CHO-CHOP luciferase reporter, luminescence; percent of tunicamycin response over DMSO baseline; hit rate 0.34% among 330,000;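 active means at 10 µM dose, activation of 40% or more, normalized to positive control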;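 further: 100% = tunicamycin at 10 µg/mL and 0% = DMSO alone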
#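 System: CHO-CHOP luciferase reporter cell line; amount: 500 cells/well; buffer or medium: F12 medium containing 10% fetal bovine serum; incubation: 6 h compound exposure at 37 °C after overnight seeding; measured by: luciferase luminescence after 10 min with Steady-Glo reagent; evaluation: % reporter activation, DMSO baseline versus tunicamycin full activation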
# aDG glyco act: alpha-DG glycosylation activation; hit rate 0.22% among 360,000; Pro5-aDG cells, alpha-DG glycosylation AlphaScreen (IIH6); 0% Pro5, 100% B10-LARGE cell signal; AID 624168; activation, % at 10 µM;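 active means activation of at least 8% versus controls, or a plate z-score of at least 8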;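 further: Pro5 are CHO cells carrying HIG-tagged alpha-DG that lacks glycosylation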
# * marks the source's active call; other numbers are inactive results; · = no result given.
SMILES,CHOP inh,UPR XBP1 act,MPTP inh,NR3A LBD binder,UPR CHOP act,aDG glyco act
CCOC(=O)c1cc2c(ccn2-c2ccc(F)cc2)n1CC(=O)NC(C)(C)C,30,-3,·,·,2,·
O=C(Cc1nc(=O)c2ccccc2s1)Nc1ccccc1,-12,1,14,18*,2,1
C/C(=N\N1CCN(c2ccccc2)CC1)c1ccccc1O,·,-3,0,0,3,0
O=C(NC(=S)Nc1nc(-c2cccc([N+](=O)[O-])c2)cs1)c1ccccc1Cl,96*,0,4,-3,6,0
CCOC(=O)Nc1ccc(Oc2ccccc2)cc1,73*,8,8,2,2,0
CCCCOC(=O)Nc1ccc(S(=O)(=O)Nn2cnnc2)cc1,18,2,-2,1,1,0
O=C(c1ccc(F)c(F)c1)N1CCC2(CC1)NCCc1[nH]cnc12,·,-2,-1,-3,-2,0
CCCC(O)(c1ccc(Cl)cc1)C(CN1CCOCC1)c1ccccc1 (centres undefined),90*,0,1,3,0,0
Cc1[nH]n(-c2ccc(Cl)cc2)c(=O)c1C=Nc1ccc(S(=O)(=O)N2CCOCC2)cc1,19,5,2,32*,0,0
On1cnnc1-c1ccccc1,8,0,3,11*,-1,0
CCN(c1ccccc1)c1nc(C#N)nc(N(CC)c2ccccc2)n1,59,0,4,-1,2,0
O=C(O)c1cc(S(=O)(=O)N2CC3CC3C2C(=O)O)c(Cl)cc1Cl (centres undefined),·,-2,0,-1,1,0
COc1cc2c(cc1NC(=S)NC(=O)/C=C/c1ccc(OC)c(OC)c1)oc1ccccc12,-35,·,2,0,·,1
CC(C)c1ccc(C2CC(=O)c3cnc(NC(=O)c4ccco4)nc3C2)cc1 (centres undefined),·,2,-1,0,2,0
CN(C(=O)c1ccc(NC(=O)Cc2cccc(NC(=O)C3CCCN(C(=O)CCc4ccccc4)C3)c2)cc1)C1CCCC1 (centres undefined),·,-2,5,22*,0,1
COc1ccccc1NC(=O)CSc1nnc(COc2ccccc2C)o1,·,-7,-2,7,-3,0
CSc1nncc(/C(C)=N\Nc2ccccc2C)n1,11,5,-5,1,6,0
C=CCC[C@H](CCCCC)OC(=O)/C=C/[C@@H](O)[C@H](O)C[C@@H](O)CC=C,·,·,0,·,·,2
COc1ccc(C2CC(c3ccc4ccccc4c3)=NN2C(=O)CSc2ncccn2)cc1 (centres undefined),9,1,2,19*,7,0
CC1(C)CC(=O)C(C=NCC2CCNCC2)=C(O)C1,72*,1,-2,5,-2,0
CC(=O)c1ccc(NC(=O)c2ccc(NC(=O)CCS(=O)(=O)c3cccs3)cc2)cc1,3,-2,0,21*,2,0
CCCCCc1c(C)nc(N2CCc3ccccc32)[nH]c1=O,73*,·,0,2,·,1
O=C(/C=C/c1ccccc1F)c1cccc([N+](=O)[O-])c1,-43,2,3,19*,-2,0
O=c1c(-c2ccccc2)c1-c1ccccc1,-8,-5,·,·,58*,·
O=C(NCC[C@@H]1CC[C@@H](NS(=O)(=O)Cc2ccccc2)[C@@H](CO)O1)C1CC1,·,·,-2,·,·,0
SMILES,CHOP inh,UPR XBP1 act,MPTP inh,NR3A LBD binder,UPR CHOP act,aDG glyco act
CCOP(=O)(OCC)c1nc(-c2cccc3ccccc23)oc1NCCc1ccc(OC)cc1,60,-3,1,16*,3,0
COc1ccc(/C=N\NC(=O)c2ccccc2[N+](=O)[O-])cc1COc1c(F)c(F)c(F)c(F)c1F,·,-6,2,10*,3,0
CCOC(=O)c1cc2c(ccn2C)n1Cc1ccccc1C,70*,-3,2,2,-1,0
Cc1ccc(Nc2nnc(SCC(=O)Nc3ccc(S(=O)(=O)N4CCOCC4)cc3)s2)cc1,26,0,9,33*,4,0
O=C(NCCCCO)c1ccc2c3c(cccc13)CC2,21,-2,1,-2,1,0
CC(C)=CCc1cc(-c2oc3cc(O)cc(O)c3c(=O)c2O)ccc1O,·,2,4,21*,1,3
COc1ccc(C(=O)N/N=C/c2sc3ccccc3c2O)cc1,24,·,7,5,·,1
O=C(CSc1nc2ccccc2[nH]1)Nc1nc(-c2cccc(Br)c2)cs1,67,-2,0,0,5,0
O=[N+]([O-])c1ccc(Nc2ccccc2)nc1,5,4,4,12*,1,0
COc1c(Br)cc([N+](=O)[O-])c(OC)c1C(=O)NC(=O)Nc1c(Cl)cccc1Cl,3,0,4,-13,1,0
O=S(=O)(NCCSc1ccccc1)c1ccc(F)cc1,91*,-3,0,1,-2,0
Cn1ccc2ccc(C3=CC(=O)C[C@H](c4ccc(F)cc4)C3)cc21,·,2,0,-8,3,0
CN(CC(=O)Nc1ccc(F)cc1)C(=O)c1cn(-c2ccccc2)nc1-c1cccs1,·,-2,0,24*,2,0
N#Cc1ccc(-c2ccc(F)cc2)nc1Oc1ccc(F)cc1,81*,-2,1,-2,-1,0
CCN(CC)c1nc(-c2cccc(OC)c2O)nc2ccccc12,88*,1,-1,2,1,0
CN(C(=O)c1cccc(NC(=O)Cc2ccc(NC(=O)C3CCCN(S(=O)(=O)c4cccc([N+](=O)[O-])c4)C3)cc2)c1)C1CCCCC1 (centres undefined),·,·,2,10*,·,0
C=CCn1cccc(C(=O)Nc2ccc(F)cc2)c1=O,·,5,0,3,7,0
O=C(Cn1c(=O)oc2cc(S(=O)(=O)N3CCCCC3)ccc21)N1CCc2ccccc21,68,35*,1,2,22,0
COc1ccc(CC(=O)Nc2nc(-c3ccc(F)c(F)c3)cs2)cc1,·,3,0,3,1,0
Cc1ccc(NC(=O)c2ncn(CC(=O)NCc3ccccc3)n2)cc1C,·,3,0,0,7,0
COCCNS(=O)(=O)c1cc(OC)ccc1OC,11,-3,0,-1,0,0
O=C(O)CCn1nnc2ccccc21,1,-1,1,-1,2,0
O=C1NC(=S)S/C1=C/c1ccc(N2CCOCC2)o1,-13,-2,40,-2,1,0
